Laboratory results published in article PMC4773674 (Journal of Diabetes Investigation, 2015).

Key:
[1] = cited from earlier work
[2] = Safety: adverse events, hypoglycemic episodes, injection-site reactions; type: in vivo, Japanese patients with type 1 diabetes
In short: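 Randomized, double-blind, two-period crossover trial with once-daily […] dosing at 20.00 h for 6 days; periods separated by 7–21-day washout; insulin aspart boluses allowed. Safety end-points: AEs, injection-site reactions, ECG, vital signs, labs. Confirmed hypoglycemia: severe (ADA definition), plasma glucose <3.1 mmol/L, or full blood glucose <2.8 mmol/L.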

[3] = Serum IDeg pharmacokinetics; type: in vivo, Japanese patients with type 1 diabetes
In short: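 Serum drug levels were measured by specific sandwich ELISA. Troughs were drawn before each of 6 once-daily doses given at 20.00 h. After the last dose, samples were taken every 1–2 h to 24 h, then at 30, 36, 48, 72, 96 and 120 h. Post-hoc steady-state time was the time from first dose until troughs exceeded 90% of final plateau.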

## insulin degludec [IDeg]
[1]; Caucasian patients, 0.4 U/kg
  AUCτ,SS, 24-h exposure: 82,612 pmol h/L
[1]; previously shown
  Time to steady state: 2 to 3 days
[2]; 6 days of once-daily 0.4 U/kg, 22 Japanese type 1 diabetes patients
  Tolerability: well tolerated
[2]; after treatment with IDeg
  Injection-site reactions: no injection‐site reactions were recorded
  Serious AEs: No serious AEs occurred
[2]; after treatment with IDeg, all AEs mild
  Treatment-emergent AEs (other than hypoglycemia), number: three
[2]; fixed dose 0.4 U/kg
  Patients with confirmed treatment-emergent hypoglycemic episodes, number: 13 patients
[2]; fixed dose 0.4 U/kg, confirmed = severe, or plasma glucose <3.1 mmol/L
  Confirmed treatment-emergent hypoglycemic episodes, number: 93
[3]; once-daily dosing, all Japanese patients, confirmed by post-hoc analyses
  Time to steady state (trough concentrations exceeding 90% of final plateau): 2 to 3 days
[3]; steady state, 120 h = end of observation period, Japanese patients
  Time for which serum IDeg was detectable after the last dose: at least 120 h
